Consider two compounds from paper PMC9358627 (Journal of clinical pharmacology, 2021).

The structures appear in SMILES notation. Like-named read-outs stand apart in the source and are kept apart here.

The conditions of data set [1]: following oral drug administration; attributed to enterohepatic circulation; ref [8],[12]; cited from earlier work.
The format of data set [2] is in vivo, human. Conditions: for AUC: Mycophenolic acid AUC6-12hr. Summed up:
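Steady state with the same oral dose for ≥7 days, calcineurin inhibitor co-therapy. Pre-dose sample, then dosing ~7 AM, meals at 4 h, serial sampling over 12 h. Plasma iced, centrifuged, stored −70°C. LC/MS of test compound and its glucuronide, LLOQ 0.072 µg/mL. Non-compartmental AUC0-12h by linear trapezoidal rule. […] AUC6-12h/AUC0-12h gauges enterohepatic circulation.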

Data set [3] can be described thus: Mycophenolic acid pharmacokinetic parameters by individual ABCC2 SNP genotype. Conditions: human, plasma, oral, mean; for AUC(0-t): Mycophenolic acid AUC0-12hr; for clearance: Mycophenolic acid Clearance. Format: in vivo. An outline of the steps: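 Stable transplant recipients were studied at steady state. Oral test compound was given with a calcineurin inhibitor, with meals 4 h post-dose. Serial 12-h plasma was analysed by LC/MS (standard curve 0.145–15.5 µg/mL). AUC0-12h came from the linear trapezoidal rule, non-compartmental. […] ABCC2 −24C>T, 1249G>A and 3972C>T were genotyped by TaqMan allelic discrimination, 10 ng DNA, in duplicate.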

The format of data set [4] is in vivo. Conditions: human, plasma, oral, C12hr, phenotypic mean (±95% CI). An outline of the steps:
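Stable kidney transplant recipients had held fixed doses for ≥7 days. Around 7 AM, after a 0-h draw, they took the oral test compound with a calcineurin inhibitor. Plasma was sampled serially over 12 h, iced, spun and stored at −70°C. LC/MS with internal standards (LLOQ 0.072 µg/mL) gave the 12-h trough. Three ABCC2 SNPs were TaqMan-genotyped in duplicate. THESIAS maximum-likelihood analysis estimated haplotype phenotypic means with 95% CI.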

The conditions of data set [5]: human, in vivo, oral. An outline of the steps: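 Patients at steady state, same oral calcineurin inhibitor dose for ≥7 days. 0-h blood drawn before the ~7 AM dose to give trough. Samples iced, centrifuged, harvested within 60 min, stored −70°C until assay.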
[6] abbreviates: ABCC2 1249 G>A (rs2273697) All, N=147.
[7] abbreviates: ABCC2 3972 C>T (rs 3740066) All, N=146.
The mark [8] stands for this setting: ABCC2 −24C>T (rs717620) All, N=147.

The AUC(0-t) is the area under the concentration-time curve up to a stated or last time point. Low readings indicate low exposure, high ones high exposure. By AUC is commonly meant the area under the concentration-time curve, a measure of exposure. High values mean high exposure, low ones low exposure.

With `COc1c(C)c2c(c(O)c1C/C=C(\C)CCC(=O)O)C(=O)OC2` [Mycophenolic acid, mycophenolic acid], the “secondary mycophenolic acid peak, time of appearance” value in data set [1] is 6 to 12 h. Also, the “Mycophenolic acid CL/F” value was 15.99 ± 9.41 L/h in data set [2] (All (N=147), steady state, oral, mean ± SD); 20.50 ± 9.99 L/h in data set [2] (Cyclosporine Group (n=80), mycophenolate mofetil, mean ± SD); 10.60 ± 4.71 L/h in data set [2] (Tacrolimus Group (n=67), enteric-coated mycophenolate sodium, mean ± SD). Further, the “Enterohepatic Recirculation, patients” value in data set [2] (Cyclosporine (n=80), 36 patients) is on record as 36 (45.0%); in data set [2] (Tacrolimus (n=67), 52 patients), 52 (77.61%). In data set [2] (Cyclosporine Group (n=80), mean ± SD), the “Mycophenolic acid AUC0-12hr” value amounted to 40.82 ± 17.60 mg●hr/L. The area under the curve AUC(0-t) in data set [2] (human, plasma, oral, Mycophenolic acid AUC0-12hr, Tacrolimus Group (n=67), mean ± SD) was found to be 68900 ± 30900 ng·h/mL; in data set [3] (setting [6]), 53600 ng·h/mL; in data set [3] (setting [7]), 53400 ng·h/mL; in data set [3] (setting [8]), 53600 ng·h/mL. The AUC in data set [2] (human, plasma, oral, All (N=147), mean ± SD) was determined as 19100 ± 15200 ng·h/mL; in data set [2] (human, plasma, oral, Cyclosporine Group (n=80), mean ± SD) it was 13100 ± 7150 ng·h/mL; in data set [2] (human, plasma, oral, Tacrolimus Group (n=67), mean ± SD), 26200 ± 18800 ng·h/mL. Moreover, the “patients achieving the therapeutic range of AUC0-12h from 30 to 60 mg●h/L” value was 56.3% in data set [2] (patients receiving cyclosporine) and 34.3% in data set [2] (tacrolimus group). The slower apparent clearance in data set [2] (tacrolimus group compared with cyclosporine group) turned out to be 48%. The “patients exhibiting enterohepatic circulation” value in data set [2] (tacrolimus regimen) is “More than 75%”. The clearance in data set [3] (setting [6]) was 266 mL/min; in data set [3] (setting [7]), 268 mL/min; in data set [3] (setting [8]), 266 mL/min. Moreover, the concentration at 12 h in data set [4] (All (N=147), variant haplotype (CGT)) was determined as 1010 ng/mL; in data set [4] (All (N=147), wildtype haplotype (CGC)), 1630 ng/mL; in data set [4] (Cyclosporine Group (n=80), variant haplotype (CGT)), 783 ng/mL; in data set [4] (Cyclosporine Group (n=80), wildtype haplotype (CGC)), 965 ng/mL; in data set [4] (Tacrolimus Group (n=67), variant haplotype (CGT)), 1330 ng/mL; in data set [4] (Tacrolimus Group (n=67), wildtype haplotype (CGC)) it was 2250 ng/mL.
For the compound `C=CC[C@@H]1/C=C(\C)C[C@H](C)C[C@H](OC)[C@H]2O[C@@](O)(C(=O)C(=O)N3CCCC[C@H]3C(=O)O[C@H](/C(C)=C/[C@@H]3CC[C@@H](O)[C@H](OC)C3)[C@H](C)[C@@H](O)CC1=O)[C@H](C)C[C@@H]2OC` [Tacrolimus, tacrolimus], the concentration at 0 h in data set [5] amounted to 7.2 ± 1.89 ng/mL.
